Experimental data from ChEMBL document CHEMBL2417505, “Discovery of 7-azaindole based anaplastic lymphoma kinase (ALK) inhibitors: wild type and mutant (L1196M) active compounds with unique binding mode” (Bioorg Med Chem Lett, 2013).

What was measured:
[1] = target: T1, ALK tyrosine kinase receptor (Homo sapiens, UniProt Q9UM73); experiment: Inhibition of wild type human recombinant ALK after 30 mins by TR-FRET assay
Target sequence in this assay (Q9UM73 whole entry): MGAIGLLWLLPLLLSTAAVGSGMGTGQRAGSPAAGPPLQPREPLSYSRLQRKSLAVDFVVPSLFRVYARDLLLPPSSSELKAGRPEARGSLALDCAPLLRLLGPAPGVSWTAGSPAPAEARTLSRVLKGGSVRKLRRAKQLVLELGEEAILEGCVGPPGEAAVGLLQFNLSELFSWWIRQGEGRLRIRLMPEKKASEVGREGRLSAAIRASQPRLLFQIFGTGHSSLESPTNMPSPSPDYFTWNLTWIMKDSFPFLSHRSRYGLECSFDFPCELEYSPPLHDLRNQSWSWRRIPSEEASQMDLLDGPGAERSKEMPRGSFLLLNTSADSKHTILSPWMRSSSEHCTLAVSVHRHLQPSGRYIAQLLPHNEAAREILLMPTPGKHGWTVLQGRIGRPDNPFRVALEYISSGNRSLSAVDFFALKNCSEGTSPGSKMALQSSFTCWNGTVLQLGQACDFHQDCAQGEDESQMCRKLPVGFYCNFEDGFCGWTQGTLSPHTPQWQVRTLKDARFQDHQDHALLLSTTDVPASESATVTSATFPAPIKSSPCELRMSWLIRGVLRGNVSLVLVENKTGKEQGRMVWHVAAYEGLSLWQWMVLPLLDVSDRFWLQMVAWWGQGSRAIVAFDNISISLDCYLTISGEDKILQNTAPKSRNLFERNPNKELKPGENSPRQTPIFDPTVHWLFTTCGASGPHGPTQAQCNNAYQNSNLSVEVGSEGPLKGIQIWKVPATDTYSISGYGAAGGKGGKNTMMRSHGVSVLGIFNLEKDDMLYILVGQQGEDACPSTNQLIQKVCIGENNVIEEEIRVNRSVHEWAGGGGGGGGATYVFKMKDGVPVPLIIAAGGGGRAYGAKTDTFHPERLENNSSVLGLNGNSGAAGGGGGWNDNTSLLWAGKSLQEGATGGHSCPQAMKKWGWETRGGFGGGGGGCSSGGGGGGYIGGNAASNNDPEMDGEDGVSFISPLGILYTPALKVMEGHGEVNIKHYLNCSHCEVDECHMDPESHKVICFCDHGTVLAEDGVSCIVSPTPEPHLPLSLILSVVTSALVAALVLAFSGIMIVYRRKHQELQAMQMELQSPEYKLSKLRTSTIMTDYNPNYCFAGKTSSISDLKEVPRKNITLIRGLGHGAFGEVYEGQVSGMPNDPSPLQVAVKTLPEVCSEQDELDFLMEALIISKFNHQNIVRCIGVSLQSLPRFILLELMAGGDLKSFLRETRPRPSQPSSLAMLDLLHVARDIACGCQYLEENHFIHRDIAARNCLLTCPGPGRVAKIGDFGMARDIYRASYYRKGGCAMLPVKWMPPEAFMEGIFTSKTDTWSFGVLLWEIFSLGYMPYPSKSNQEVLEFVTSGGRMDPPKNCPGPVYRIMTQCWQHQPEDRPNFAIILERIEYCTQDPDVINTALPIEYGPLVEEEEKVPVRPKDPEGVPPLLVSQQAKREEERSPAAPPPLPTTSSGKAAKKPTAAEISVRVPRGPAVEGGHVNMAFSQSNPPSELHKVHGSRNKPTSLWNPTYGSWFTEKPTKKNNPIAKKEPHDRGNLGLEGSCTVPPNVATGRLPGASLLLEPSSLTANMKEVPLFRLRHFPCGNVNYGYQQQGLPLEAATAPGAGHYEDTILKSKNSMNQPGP

[2] = target: T2, Aurora kinase A (Homo sapiens) (UniProt O14965); experiment: Inhibition of aurora A kinase (unknown origin) at 100 nM
T2 sequence (whole entry): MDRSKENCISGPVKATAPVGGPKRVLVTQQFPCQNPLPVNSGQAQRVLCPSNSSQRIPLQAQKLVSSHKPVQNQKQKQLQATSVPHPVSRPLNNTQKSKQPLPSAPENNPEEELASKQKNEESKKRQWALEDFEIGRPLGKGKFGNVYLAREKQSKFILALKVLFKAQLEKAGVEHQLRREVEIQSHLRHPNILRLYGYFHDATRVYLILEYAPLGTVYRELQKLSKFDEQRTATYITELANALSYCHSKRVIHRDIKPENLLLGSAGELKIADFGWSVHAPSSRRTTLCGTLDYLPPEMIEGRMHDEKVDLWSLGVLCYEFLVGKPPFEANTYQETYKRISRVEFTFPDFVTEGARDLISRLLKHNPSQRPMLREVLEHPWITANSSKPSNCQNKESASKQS

KARPAS-299 = experiment: Cytotoxicity against human KARPAS299 cells after 72 hrs by XTT assay; format: functional, cell-based; conditions: KARPAS-299, 72 h
[3] = target: ALK tyrosine kinase receptor (Homo sapiens, UniProt Q9UM73, L1196M); experiment: Inhibition of human ALK L1196M mutant after 30 mins by TR-FRET assay
Chain of ALK tyrosine kinase receptor (Homo sapiens, UniProt Q9UM73, L1196M) (Q9UM73 19-1620 L1196M limits assumed): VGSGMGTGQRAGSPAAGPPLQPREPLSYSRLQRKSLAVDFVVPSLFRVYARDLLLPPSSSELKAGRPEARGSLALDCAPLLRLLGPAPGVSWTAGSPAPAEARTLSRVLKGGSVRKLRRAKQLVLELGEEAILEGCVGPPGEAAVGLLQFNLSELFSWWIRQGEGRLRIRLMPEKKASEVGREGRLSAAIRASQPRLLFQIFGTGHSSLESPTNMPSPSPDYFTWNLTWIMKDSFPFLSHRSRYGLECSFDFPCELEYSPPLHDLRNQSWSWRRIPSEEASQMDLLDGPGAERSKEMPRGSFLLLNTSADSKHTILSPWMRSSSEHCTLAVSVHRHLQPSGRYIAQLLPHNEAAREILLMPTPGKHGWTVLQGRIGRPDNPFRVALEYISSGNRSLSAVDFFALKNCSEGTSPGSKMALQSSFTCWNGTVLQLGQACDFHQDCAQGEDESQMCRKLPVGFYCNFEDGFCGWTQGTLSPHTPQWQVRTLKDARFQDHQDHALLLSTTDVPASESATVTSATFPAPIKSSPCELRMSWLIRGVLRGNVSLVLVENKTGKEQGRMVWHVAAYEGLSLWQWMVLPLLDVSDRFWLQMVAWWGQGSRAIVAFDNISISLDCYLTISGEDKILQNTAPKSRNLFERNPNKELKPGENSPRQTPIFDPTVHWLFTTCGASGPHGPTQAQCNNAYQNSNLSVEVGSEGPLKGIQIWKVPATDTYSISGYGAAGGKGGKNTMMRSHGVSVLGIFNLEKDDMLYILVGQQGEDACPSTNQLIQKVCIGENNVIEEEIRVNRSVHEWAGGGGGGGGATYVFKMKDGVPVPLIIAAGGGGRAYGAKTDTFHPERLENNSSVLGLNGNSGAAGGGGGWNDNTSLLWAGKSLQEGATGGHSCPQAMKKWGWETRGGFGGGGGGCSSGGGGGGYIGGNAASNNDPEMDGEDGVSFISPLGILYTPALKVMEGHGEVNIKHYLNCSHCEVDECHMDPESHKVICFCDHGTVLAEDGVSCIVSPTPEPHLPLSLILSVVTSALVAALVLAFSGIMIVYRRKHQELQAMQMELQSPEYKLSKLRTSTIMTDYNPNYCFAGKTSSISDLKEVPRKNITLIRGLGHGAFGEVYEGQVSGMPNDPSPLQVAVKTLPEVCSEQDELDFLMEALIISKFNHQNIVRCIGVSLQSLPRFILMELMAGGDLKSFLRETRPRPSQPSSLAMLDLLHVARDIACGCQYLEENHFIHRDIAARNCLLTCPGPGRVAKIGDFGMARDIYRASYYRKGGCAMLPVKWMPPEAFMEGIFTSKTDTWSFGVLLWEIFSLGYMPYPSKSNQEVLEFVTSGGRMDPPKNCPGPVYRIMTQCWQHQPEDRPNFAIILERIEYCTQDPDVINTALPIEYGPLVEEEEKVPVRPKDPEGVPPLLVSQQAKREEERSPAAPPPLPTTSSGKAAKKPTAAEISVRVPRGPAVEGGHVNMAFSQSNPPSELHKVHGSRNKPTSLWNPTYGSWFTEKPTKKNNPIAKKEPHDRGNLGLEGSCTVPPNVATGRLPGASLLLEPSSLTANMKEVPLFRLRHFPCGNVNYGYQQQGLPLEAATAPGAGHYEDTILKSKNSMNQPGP
Summary of the method: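 L1196M mutant ALK enzyme run in TR-FRET as for wild type (HEPES pH 7.1 buffer, ULight poly-GT substrate, Eu anti-phosphotyrosine detection, 30 min reaction) but with 0.5µM ATP; IC50.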

Homo sapiens = organism: Homo sapiens; experiment: Selectivity ratio of IC50 for aurora A kinase (unknown origin) to IC50 for human recombinant ALK
[4] = target: T1, ALK tyrosine kinase receptor; experiment: Inhibition of ALK in human KARPAS299 cells assessed as phosphorylated Stat3 level after 6 hrs by Western blotting analysis; format: cell-based, KARPAS-299
Summary of the method: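 Karpas 299 cells (4 × 10^5) treated 6 h at set concentrations, with crizotinib at 10 μM as positive control; lysed in RIPA, 30 µg lysate run on 10% SDS-PAGE, PVDF blot probed for phospho-Stat3 (Tyr705) and total Stat3; ECL detection; IC50 from blot densitometry.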
Target sequence in this assay (Q9UM73 whole entry): as the sequence (Q9UM73 whole entry) above

[5] = target: T1, ALK tyrosine kinase receptor; experiment: Inhibition of ALK in human KARPAS299 cells assessed as phosphorylated ALK level; conditions: for inhibition: KARPAS-299
[6] = target: Cyclin-dependent kinase 2 (Homo sapiens) (UniProt P24941); experiment: Inhibition of CDK2 (unknown origin) at 100 nM
[7] = target: Fibroblast growth factor receptor 1 (Homo sapiens) (UniProt P11362); experiment: Inhibition of FGFR1 (unknown origin) at 100 nM
Chain of Fibroblast growth factor receptor 1 (Homo sapiens) (P11362 22-822 limits assumed): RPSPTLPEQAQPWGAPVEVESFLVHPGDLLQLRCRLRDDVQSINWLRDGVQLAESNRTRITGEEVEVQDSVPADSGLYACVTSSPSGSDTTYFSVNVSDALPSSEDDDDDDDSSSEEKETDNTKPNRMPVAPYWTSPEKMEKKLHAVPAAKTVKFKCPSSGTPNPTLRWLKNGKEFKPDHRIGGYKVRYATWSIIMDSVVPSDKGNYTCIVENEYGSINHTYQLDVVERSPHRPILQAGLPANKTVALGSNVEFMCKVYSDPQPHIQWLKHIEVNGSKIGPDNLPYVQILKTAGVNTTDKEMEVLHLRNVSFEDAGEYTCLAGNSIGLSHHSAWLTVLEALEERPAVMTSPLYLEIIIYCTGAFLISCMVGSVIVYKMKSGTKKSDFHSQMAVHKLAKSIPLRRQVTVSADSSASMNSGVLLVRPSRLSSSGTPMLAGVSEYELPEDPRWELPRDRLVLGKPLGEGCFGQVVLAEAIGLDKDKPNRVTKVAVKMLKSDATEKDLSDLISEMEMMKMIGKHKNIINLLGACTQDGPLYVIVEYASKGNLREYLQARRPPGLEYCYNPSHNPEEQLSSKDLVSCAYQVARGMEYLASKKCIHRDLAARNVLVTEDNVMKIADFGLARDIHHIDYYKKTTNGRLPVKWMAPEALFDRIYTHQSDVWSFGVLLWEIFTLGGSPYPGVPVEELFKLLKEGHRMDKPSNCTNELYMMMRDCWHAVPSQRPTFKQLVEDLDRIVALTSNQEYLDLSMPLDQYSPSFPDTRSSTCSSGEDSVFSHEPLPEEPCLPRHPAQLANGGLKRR

[8] = target: Vascular endothelial growth factor receptor 2 (Homo sapiens) (UniProt P35968); experiment: Inhibition of KDR (unknown origin) at 100 nM
[9] = target: Hepatocyte growth factor receptor (Homo sapiens) (UniProt P08581); experiment: Inhibition of c-Met (unknown origin) at 100 nM
[10] = target: Macrophage-stimulating protein receptor (Homo sapiens) (UniProt Q04912); experiment: Inhibition of RON (unknown origin) at 100 nM

Compound	IC50 [1] [nM]	inhibition [2] [%]	IC50 (KARPAS-299) [nM]	IC50 [3] [nM]	Ratio IC50 (Homo sapiens)	IC50 [4] [nM]	IC50 [5] [nM]	inhibition [5]	inhibition [6] [%]	inhibition [7] [%]	inhibition [8] [%]	inhibition [9] [%]	inhibition [10] [%]
Cn1cc(-c2cnc3[nH]cc(-c4cnn(Cc5cccc(C#N)c5)c4)c3c2)cn1	32	85	1610	150	–	–	–	–	–	–	–	–	–
Cn1cc(-c2cnc3[nH]cc(-c4cnn(Cc5cccc(C(F)(F)F)c5)c4)c3c2)cn1	247	84	1010	465	–	–	–	–	–	–	–	–	–
Cc1nn(Cc2cccc(F)c2)c(C)c1-c1c[nH]c2ncc(-c3cnn(C)c3)cc12	31	–	–	275	11	–	–	–	–	–	–	–	–
Cn1cc(-c2cnc3[nH]cc(-c4cnn(Cc5cccc(F)c5)c4)c3c2)cn1	5.6	84	466	35	2	138	219	Dose-dependent effect	–	–	–	–	–
Cn1cc(-c2cnc3[nH]cc(-c4cnn(Cc5cc(F)cc(F)c5)c4)c3c2)cn1	6	74	664	47	–	–	–	–	–	–	–	–	–
Cn1cc(-c2cnc3[nH]cc(-c4cnn(Cc5cccc([N+](=O)[O-])c5)c4)c3c2)cn1	70	–	1850	–	–	–	–	–	–	–	–	–	–
Cn1cc(-c2cnc3[nH]cc(-c4cnn(Cc5cccc(C(=O)O)c5)c4)c3c2)cn1	98	–	> 10000	811	–	–	–	–	–	–	–	–	–
Cn1cc(-c2cnc3[nH]cc(-c4cnn(Cc5cccc(O)c5)c4)c3c2)cn1	41	93	3360	200	–	–	–	–	–	–	–	–	–
Cc1nn(Cc2cc(F)ccc2F)c(C)c1-c1c[nH]c2ncc(-c3cnn(C)c3)cc12	63	–	–	428	3	–	–	–	–	–	–	–	–
Cc1nn(Cc2cc(F)cc(F)c2)c(C)c1-c1c[nH]c2ncc(-c3cnn(C)c3)cc12	26	–	–	310	30	–	–	–	–	–	–	–	–
Cn1cc(-c2cnc3[nH]cc(-c4cnn(Cc5cc(F)ccc5F)c4)c3c2)cn1	29	75	1200	124	–	1590	900	Dose-dependent effect	–	–	–	–	–
Cn1cc(-c2cnc3[nH]cc(-c4cnn(Cc5cccc(Cl)c5)c4)c3c2)cn1	30	87	855	143	–	986	3120	Dose-dependent effect	–	–	–	–	–
Cn1cc(-c2cnc3[nH]cc(-c4cnn(Cc5ccccc5F)c4)c3c2)cn1	85	64	2090	223	–	–	–	–	–	–	–	–	–
Cc1nn(Cc2cccc(F)c2)cc1-c1c[nH]c2ncc(-c3cnn(C)c3)cc12	6	–	–	56	6	–	–	–	–	–	–	–	–
Cn1cc(-c2cnc3[nH]cc(-c4cnn(Cc5ccc(F)c(F)c5)c4)c3c2)cn1	84	84	2260	379	–	986	3300	Dose-dependent effect	–	–	–	–	–
Cn1cc(-c2cnc3[nH]cc(-c4cnn(Cc5ccccc5)c4)c3c2)cn1	90	84	3000	141	–	–	–	–	41	14	28	7	21
Cn1cc(-c2cnc3[nH]cc(-c4cnn(Cc5ccc(F)cc5)c4)c3c2)cn1	70	74	1780	256	–	3010	3910	Dose-dependent effect	–	–	–	–	–
Cn1cc(-c2cnc3[nH]cc(-c4cnn(Cc5cccc(N)c5)c4)c3c2)cn1	28	–	3630	–	–	–	–	–	–	–	–	–	–
